Results from ChEMBL document CHEMBL4725276, “Strategies towards potent trypanocidal drugs: Application of Rh-catalyzed [2 + 2 + 2] cycloadditions, sulfonyl phthalide annulation and nitroalkene reactions for the synthesis of substituted quinones and their evaluation against Trypanosoma cruzi” (Bioorg Med Chem, 2020).

Legend:
[1] = system: Trypanosoma cruzi; assay: Trypanocidal activity against Trypanosoma cruzi Y strain bloodstream trypomastigotes isolated from infected Albino Swiss mouse assessed as lysis of parasite in presence of 5 % mouse blood incubated for 24 hrs by Neubauer chamber method; assay type: functional, organism-based
Method in brief: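 Y-strain bloodstream trypomastigotes were isolated from infected mice at peak parasitemia by differential centrifugation and suspended at 10x10⁶ parasites/mL in DMES. They were mixed 1:1 with compound prepared at 2x final (DMSO final ≤0.1%) and incubated 24 h at 4 °C with 5% mouse blood, with benznidazole as control.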

[2] = Cytotoxicity against albino Swiss mouse Peritoneal macrophages in presence of 5 % mouse blood incubated for 24 hrs by PrestoBlue dye based fluorescence assay; assay type: cell-based, Peritoneal macrophage; settings: read-out: LD50
Method in brief: (§1)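 Primary peritoneal macrophages from Albino Swiss mice, 2.5 x 10⁴ cells/well in RPMI-1640 (pH 7.2, 10% foetal bovine serum, 2 mM glutamine), preincubated 24 h at 37 °C. Treated in fresh supplemented medium for 24 h at 37 °C. PrestoBlue added, 2 h incubation, read at 560 and 590 nm. LC₅₀/24 h is the concentration damaging 50% of cells, from reduction relative to untreated cells.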

[3] = Selectivity index, ratio of LD50 for cytotoxicity against albino Swiss mouse peritoneal macrophages to IC50 for Trypanocidal activity against Trypanosoma cruzi Y strain bloodstream trypomastigotes isolated from infected albino Swiss mouse in presence of 5 % mouse blood; assay type: toxicity; settings: read-out: Selectivity Index
Method in brief: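 Combines the macrophage LD₅₀/24 h with the trypanocidal IC₅₀/24 h, parasite assay run in 5% mouse blood at 4 °C. Y strain bloodstream trypomastigotes from infected Albino Swiss mice (peak parasitemia, differential centrifugation) were suspended at 10x10⁶/mL in DMES. They were mixed 1:1 with compound at twice the final concentration (DMSO ≤0.1% final) for 24 h. Neubauer chamber counts; IC₅₀ is 50% lysis; mean ± SD of at least three independent experiments.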

[4] = system: Trypanosoma cruzi; assay: Trypanocidal activity against Trypanosoma cruzi Y strain bloodstream trypomastigotes isolated from infected Albino Swiss mouse assessed as lysis of parasite in absence of mouse blood incubated for 24 hrs by Neubauer chamber method; assay type: functional, organism-based
Method in brief: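 Bloodstream trypomastigotes (Y strain) were taken from mice at peak parasitemia by differential centrifugation and resuspended at 10x10⁶/mL in DMES. Equal volumes of suspension and compound at twice final concentration (DMSO final ≤0.1%) were incubated 24 h at 37 °C with no blood added, with benznidazole as control.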

[5] = Cytotoxicity against albino Swiss mouse Peritoneal macrophages in absence of mouse blood incubated for 24 hrs in absence of mouse blood by PrestoBlue dye based fluorescence assay; assay type: cell-based, Peritoneal macrophage; settings: read-out: LD50; method in brief: as §1
[6] = system: Trypanosoma cruzi; assay: Potency index, ratio of benznidazole IC50 to compound IC50 for trypanocidal activity against Trypanosoma cruzi Y strain bloodstream trypomastigotes isolated from infected Albino Swiss mouse assessed as lysis of parasite in presence of 5 % mouse blood incubated for 24 hrs by Neubauer chamber method; assay type: functional
[7] = Selectivity index, ratio of LD50 for cytotoxicity against albino Swiss mouse peritoneal macrophages to IC50 for Trypanocidal activity against Trypanosoma cruzi Y strain bloodstream trypomastigotes isolated from infected albino Swiss mouse in absence of mouse blood; assay type: toxicity; settings: read-out: Selectivity Index
Method in brief: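 Combines the macrophage LD₅₀/24 h with the trypanocidal IC₅₀/24 h, parasite assay run without blood at 37 °C. Y strain bloodstream trypomastigotes were taken from infected Albino Swiss mice at peak parasitemia by differential centrifugation, at 10x10⁶/mL in DMES. They were mixed 1:1 with compound at twice the final concentration (DMSO ≤0.1% final) for 24 h. Neubauer counts; IC₅₀ is 50% lysis.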

SMILES	IC50 [1] [µM]	also measured
COC(=O)C1(C(=O)OC)Cc2cc3c(cc2C1)C(=O)C(OC)=CC3=O	> 500	–
O=C1c2ccccc2C(=O)c2c(-c3ccccc3[N+](=O)[O-])coc21	> 500	–
COc1ccc(-c2cn(-c3ccc(OC)cc3)c3c2C(=O)c2ccccc2C3=O)cc1	> 500	–
Cc1ccc(S(=O)(=O)n2c3ccccc3c3c(-c4ccccc4)c4c(cc32)C(=O)C=CC4=O)cc1	122	–
O=C1c2ccccc2C(=O)c2c(-c3ccc(Br)cc3)coc21	> 500	–
Cc1ccc(-c2cn(-c3ccc(Br)cc3)c3c2C(=O)c2ccccc2C3=O)cc1	> 500	–
CCCCc1c2c(cc3c1C(=O)C=CC3=O)CC(C(=O)OC)(C(=O)OC)C2	64.4	CC50 at 24 h [2]: 4.2 µM; selectivity ratio [3]: 0.07
COC(=O)C1(C(=O)OC)Cc2cc3c(cc2C1)C(=O)C(I)=CC3=O	51.3	CC50 at 24 h [2]: 1.6 µM; selectivity ratio [3]: 0.03
COc1ccc(-c2cn(-c3ccccc3)c3c2C(=O)c2ccccc2C3=O)cc1	> 500	–
COC(=O)C1(C(=O)OC)Cc2cc3c(c(CO[Si](C)(C)C(C)(C)C)c2C1)C(=O)C=CC3=O	> 500	–
COC(=O)C1(C(=O)OC)Cc2cc3c(cc2C1)C(=O)C(c1ccccc1OC)=CC3=O	102	–
O=C(Cn1ccnc1[N+](=O)[O-])NCc1ccccc1 [BENZNIDAZOLE]	–	IC50 [4]: 8.8 µM; CC50 at 24 h [5]: > 1000 µM
COC(=O)C1(C(=O)OC)Cc2cc3c(cc2C1)C(=O)C(N(C)c1ccccc1)=CC3=O	> 500	–
Cc1ccc(S(=O)(=O)N2Cc3cc4c(cc3C2)C(=O)C=CC4=O)cc1	> 500	–
COC(=O)C1(C(=O)OC)Cc2cc3c(cc2C1)C(=O)C(c1ccc(C(F)(F)F)cc1)=CC3=O	362	–
O=C1C=CC(=O)c2cc3c(cc21)CCC3	49.2	CC50 at 24 h [2]: 1.7 µM; selectivity ratio [3]: 0.03; Ratio IC50 [6]: 2
CC(=O)CCC1=C(c2ccco2)C(=O)c2ccccc2C1=O	> 500	–
O=C1c2ccccc2C(=O)c2c1oc1ccccc21	> 500	–
COc1ccc(-n2cc(-c3ccco3)c3c2C(=O)c2ccccc2C3=O)cc1	> 500	–

SMILES	IC50 [1] [µM]	also measured
COc1ccc(-n2cc(-c3ccccc3)c3c2C(=O)c2ccccc2C3=O)cc1	> 500	–
O=C1C=CC(=O)c2cc3c(cc21)COC3	193	–
COC(=O)C1(C(=O)OC)Cc2cc3c(cc2C1)C(=O)C(c1ccccc1Br)=CC3=O	51.5	CC50 at 24 h [2]: 3.8 µM; selectivity ratio [3]: 0.07
COc1ccc(-n2cc(-c3ccc(C)cc3)c3c2C(=O)c2ccccc2C3=O)cc1	> 500	–
COc1ccc(C2=C(CCC(C)=O)C(=O)c3ccccc3C2=O)cc1	109	CC50 at 24 h [2]: 79 µM; selectivity ratio [3]: 1.38
O=C1c2ccccc2C(=O)c2c(-c3cccs3)coc21	> 500	–
COC(=O)C1(C(=O)OC)Cc2c(C)c3c(c(C)c2C1)C(=O)C=CC3=O	> 500	–
O=C1c2ccccc2C(=O)c2c(-c3ccc(F)cc3)coc21	> 500	–
CCCCn1cc(-c2ccc(Cl)cc2)c2c1C(=O)c1ccccc1C2=O	> 500	–
COC(=O)C1(C(=O)OC)Cc2c(c(-c3ccc(OC)cc3)c3c(c2-c2ccc(OC)cc2)C(=O)C=CC3=O)C1	2.3	CC50 at 24 h [2]: 1.9 µM; selectivity ratio [3]: 0.81; selectivity ratio [7]: 13.9; IC50 [4]: 0.14 µM
COC(=O)C1(C(=O)OC)Cc2cc3c(cc2C1)C(=O)C=CC3=O	51.5	CC50 at 24 h [2]: 1.6 µM; selectivity ratio [3]: 0.03
CSc1ccc(-c2coc3c2C(=O)c2ccccc2C3=O)cc1	> 500	–
COC(=O)C1(C(=O)OC)Cc2cc3c(c(C(=O)O)c2C1)C(=O)C=CC3=O	> 500	–
COC(=O)C1(C(=O)OC)Cc2cc3c(c(O)c2C1)C(=O)C=C(OC)C3=O	> 500	–
COc1ccc(-c2coc3c2C(=O)c2ccccc2C3=O)cc1	> 500	–
COC(=O)C1(C(=O)OC)Cc2cc3c(cc2C1)C(=O)C(C)=C(C)C3=O	> 500	–
Cc1ccc(-c2cn(-c3ccc(C)cc3)c3c2C(=O)c2ccccc2C3=O)cc1	> 500	–
CC(=O)CCC1=C(c2ccc(F)cc2)C(=O)c2ccccc2C1=O	114	CC50 at 24 h [2]: 65.4 µM
Cc1ccc(-c2cn(-c3cccc(Br)c3)c3c2C(=O)c2ccccc2C3=O)cc1	> 500	–

SMILES	IC50 [1] [µM]	also measured
COC(=O)C1(C(=O)OC)Cc2c(c(-c3ccc(F)cc3)c3c(c2-c2ccc(F)cc2)C(=O)C=CC3=O)C1	3.3	CC50 at 24 h [2]: 3 µM; selectivity ratio [3]: 0.89; selectivity ratio [7]: 9.3; IC50 [4]: 0.32 µM
COC(=O)C1(C(=O)OC)Cc2cc3c(cc2C1)C(=O)C(Cl)=CC3=O	56.6	CC50 at 24 h [2]: 5 µM; selectivity ratio [3]: 0.09
COC(=O)C1(C(=O)OC)Cc2cc3c(cc2C1)C(=O)C(c1ccccc1)=CC3=O	369	–
COC(=O)C1(C(=O)OC)Cc2cc3c(cc2C1)C(=O)c1ccccc1C3=O	> 500	–
CCOc1cccc2c3c(oc12)C(=O)c1ccccc1C3=O	> 500	–
COc1ccc(-c2cn(-c3ccc(Cl)cc3)c3c2C(=O)c2ccccc2C3=O)cc1	> 500	–
O=C1C=CC(=O)c2c1cc1oc3ccccc3c1c2-c1ccccc1	247	–
COc1ccc2oc3c(c2c1)C(=O)c1ccccc1C3=O	> 500	–
COc1ccc(-n2cc(-c3ccc(Cl)cc3)c3c2C(=O)c2ccccc2C3=O)cc1	> 500	–
CCCCc1c2c(c(CCCC)c3c1C(=O)C=CC3=O)CN(S(=O)(=O)c1ccc(C)cc1)C2	> 500	–
COc1ccc(-n2cc(-c3ccc(F)cc3)c3c2C(=O)c2ccccc2C3=O)cc1	> 500	–
Cc1ccc2oc3c(c2c1)C(=O)c1ccccc1C3=O	> 500	–
COC(=O)C1(C(=O)OC)Cc2c(O)c3c(c(O)c2C1)C(=O)C(OC)=CC3=O	> 500	–
COc1ccc(-c2cn(-c3ccc(F)cc3)c3c2C(=O)c2ccccc2C3=O)cc1	> 500	–
COC(=O)C1(C(=O)OC)Cc2cc3c(cc2C1)C(=O)C(Br)=CC3=O	150	–
COC1=CC(=O)c2cc3c(c(-c4ccc5c(c4)OCO5)c2C1=O)COC3=O	> 500	–
COC(=O)C1(C(=O)OC)Cc2c(c(-c3ccccc3)c3c(c2-c2ccccc2)C(=O)C=CC3=O)C1	2.5	CC50 at 24 h [2]: 1.6 µM; selectivity ratio [3]: 0.6; selectivity ratio [7]: 3.7; IC50 [4]: 0.44 µM
Cc1cc2oc3c(c2cc1C)C(=O)c1ccccc1C3=O	> 500	–
